Measurements pooled from the literature.
Each line is one published result; the experiments were not run side by side.
Transmembrane protease serine 6: Transmembrane protease serine 6 (Homo sapiens, UniProt Q8IU80)
Palmitoyl-protein thioesterase 1: Palmitoyl-protein thioesterase 1 (Homo sapiens, UniProt P50897)

C=CCCCCCC(C)(NC(=O)[C@H](Cc1cscn1)NC(=O)CCc1ccccc1)C(=O)N[C@@H](CCCNC(=N)N)C(=O)c1nc2ccccc2s1 (stereo partly drawn) — remaining activity (Transmembrane protease serine 6; enzyme activity; inhibitor; 0.1 µM): 101%
Cc1cc([C@@H](C)Nc2ccccc2C(=O)O)c2nc(N3CCC(F)(F)CC3)c(C#N)c(=O)n2c1 — remaining binding (Serine/threonine-protein kinase B-raf (BRAF, Homo sapiens, UniProt P15056); binding; competition with immobilised ligand; 10 µM): 74%
Cc1ccc2c(-c3cc4c(CN5CCN(Cc6ccccn6)CC5)cnc(C)c4o3)cc(=O)oc2c1 — inhibition (Epidermal growth factor receptor (EGFR, Homo sapiens, UniProt P00533, L858R/T790M); enzyme activity; inhibitor; ADP detection; 1 µM): 65 to 75%
COc1cc(-c2cncc3c2CN(C)Cc2cc(N4CCNCC4)ccc2-3)cc(OC)c1OC — remaining activity (Epidermal growth factor receptor (EGFR, Homo sapiens, UniProt P00533, L858R); enzyme activity; inhibitor; 1 µM): 36%
CC(C)C[C@@H](C(=O)N[C@H](C(=O)OC1CCCC1)c1ccccc1)[C@H](O)C(=O)NO — inhibition (Palmitoyl-protein thioesterase 1; enzyme activity; inhibitor; 625 µM): 8.02%
C=CC(=O)N1CCC(COCC(=O)N2CCN(c3nc(-c4cnc(N)nc4C(F)F)nc(N4CCOC[C@@H]4C)n3)CC2)CC1 — remaining binding (Protein kinase C delta type (PRKCD, Homo sapiens, UniProt Q05655); binding; competition with immobilised ligand; 1 µM): 100%
N=C(N)NCCC[C@H](NC(=O)[C@H](CC12CC3CC(CC(C3)C1)C2)NC(=O)[C@H](Cc1cscn1)NC(=O)CCc1ccccc1)C(=O)c1nc2ccccc2s1 — remaining activity (Transmembrane protease serine 6; enzyme activity; inhibitor; 0.1 µM): 95%
CC(=O)O[C@@]12CO[C@@H]1C[C@H](O)[C@@]1(C)C(=O)[C@H](O)C3=C(C)[C@@H](OC(=O)[C@H](O)[C@@H](NC(=O)OC(C)(C)C)c4ccccc4)C[C@@](O)([C@@H](OC(=O)c4ccccc4)[C@H]21)C3(C)C — inhibition (Palmitoyl-protein thioesterase 1; enzyme activity; inhibitor; 125 µM): 10.3%
CNc1ncc2c(/C=C/C(=O)N3CCC(OC)CC3)nn(Cc3cccc(C(F)(F)F)c3)c2n1 — remaining activity (Cyclin-dependent kinase 6, with cyclin D2 (CDK6, Homo sapiens, UniProt Q00534); enzyme activity; inhibitor; radiometric; 1 µM): 92%
NC(=O)c1c(OCc2c(F)cc(Br)cc2F)nsc1NC(=O)NCCCCN1CCCC1 — inhibition (Palmitoyl-protein thioesterase 1; enzyme activity; inhibitor; 125 µM): 8.63%
N=C(N)NCCC[C@H](NC(=O)[C@H](Cc1ccc(I)cc1)NC(=O)[C@H](Cc1cscn1)NC(=O)CCc1ccccc1)C(=O)c1nc2ccccc2s1 — remaining activity (Transmembrane protease serine 6; enzyme activity; inhibitor; 0.1 µM): 90%
O=C1C=C2CC3(O)COc4cc(O)ccc4C3=C2C=C1O (stereo not drawn) — inhibition (Palmitoyl-protein thioesterase 1; enzyme activity; inhibitor; 625 µM): 29.3%
N=C(N)NCCC[C@H](NC(=O)[C@H](Cc1ccc(OCc2ccccc2)cc1)NC(=O)[C@H](Cc1cscn1)NC(=O)CCc1ccccc1)C(=O)c1nc2ccccc2s1 — remaining activity (Transmembrane protease serine 6; enzyme activity; inhibitor; 0.1 µM): 8%
CC1CNC(=O)NC1=O (stereo not drawn) — inhibition (Palmitoyl-protein thioesterase 1; enzyme activity; inhibitor; 125 µM): -1.19%
N=C(N)NCCC[C@H](NC(=O)[C@H](Cc1ccc(C(=O)c2ccccc2)cc1)NC(=O)[C@H](Cc1cscn1)NC(=O)CCc1ccccc1)C(=O)c1nc2ccccc2s1 — remaining activity (Transmembrane protease serine 6; enzyme activity; inhibitor; 0.1 µM): 78%
